Results reported in ChEMBL document CHEMBL4354849, “[1,2,5]Oxadiazolo[3,4-b]pyrazine-5,6-diamine Derivatives as Mitochondrial Uncouplers for the Potential Treatment of Nonalcoholic Steatohepatitis” (J Med Chem, 2020).
Each block holds one compound with its values, some of them ahead of it. Active and inactive are the calls of the source. The rule behind the calls is not given here.

Columns and labels:
[1] = tested on: Mus musculus; experiment: Improvement in liver fibrosis in Stelic C57BL/6 mouse model of streptozotocin-induced NASH assessed as effect on liver Col1a1 mRNA expression at 25 mg/kg/day, po administered in high-fat diet for 21 days; format: functional, organism-based
[2] = Induction of mitochondrial uncoupling in rat L6 cells assessed as oxygen consumption rate measured over 90 mins by oxygen consumption rate by seahorse assay; format: mitochondria, Mitochondria
[3] = Drug level in C57BL/6J mouse white adipose tissue at 50 mg/kg, po measured after 1 hr by LC-MS analysis; format: ADME, organism-based; conditions: read-out: Drug uptake
Method in brief: (§1)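 Male C57BL/6 mice, 12 weeks old, chow-fed, given a single 50 mg/kg oral gavage bolus in 90% methylcellulose/2% Tween80/8% DMSO. Killed by cervical dislocation at 1 h. Tissues were rinsed, snap-frozen, powdered and homogenized, then extracted into 90% acetonitrile/10% methanol. Quantified by LC-MS/MS against standards spiked into vehicle-treated tissue, normalized to tissue weight. n=3.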

[4] = Drug level in C57BL/6J mouse quadricep muscle at 50 mg/kg, po measured after 1 hr by LC-MS analysis; format: ADME, organism-based, Quadriceps femoris; conditions: read-out: Drug uptake; method in brief: as §1
[5] = tested on: Mus musculus; experiment: Improvement in liver fibrosis in Stelic C57BL/6 mouse model of streptozotocin-induced NASH assessed as effect on liver MMP2 mRNA expression at 25 mg/kg/day, po administered in high-fat diet for 21 days; format: functional, organism-based
[6] = tested on: Mus musculus; experiment: Improvement in liver fibrosis in Stelic C57BL/6 mouse model of streptozotocin-induced NASH assessed as effect on liver Cd146 mRNA expression at 25 mg/kg/day, po administered in high-fat diet for 21 days; format: functional, organism-based
[7] = Drug level in C57BL/6J mouse kidney at 50 mg/kg, po measured after 1 hr by LC-MS analysis; format: ADME, organism-based; conditions: read-out: Drug uptake; method in brief: as §1
[8] = tested on: Mus musculus; experiment: Effect on food intake in Stelic C57BL/6 mouse model of streptozotocin-induced NASH assessed as reduction in food intake at 25 mg/kg/day, po administered in high-fat diet for 21 days; format: ADME, organism-based; conditions: in vivo, 504 h
Method in brief: (§2)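 STAM NASH model: male C57BL/6 mice got 200 µg streptozotocin subcutaneously at day 2 of life, then high-fat diet from 4 weeks. At 6 weeks they were randomized, 8 per group. Drug was mixed into the high-fat diet at 25 mg/kg/d for 21 days. Killed at 9 weeks by cardiac puncture under isoflurane. Food intake was measured per cage of 4 every 3–4 days.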

[9] = Drug level in C57BL/6J mouse heart at 50 mg/kg, po measured after 1 hr by LC-MS analysis; format: ADME, organism-based; conditions: read-out: Drug uptake; method in brief: as §1
[10] = tested on: Mus musculus; experiment: Induction of energetic stress in Stelic C57BL/6 mouse model of streptozotocin-induced NASH assessed as effect on AMPK-dependent ACC activity at 25 mg/kg/day, po administered in high-fat diet for 21 days by Western blot analysis; format: organism-based; conditions: in vivo, 504 h
[11] = tested on: Mus musculus; experiment: Induction of hyperglycemia in Stelic C57BL/6 mouse model of streptozotocin-induced NASH at 25 mg/kg/day, po administered in high-fat diet for 21 days; format: organism-based; conditions: in vivo, 504 h; method in brief: as §2
[12] = tested on: Mus musculus; experiment: Improvement in liver fibrosis in Stelic C57BL/6 mouse model of streptozotocin-induced NASH assessed as reduction in plasma triglyceride at 25 mg/kg/day, po administered in high-fat diet for 21 days; format: functional, organism-based; method in brief: as §2
[13] = tested on: Mus musculus; experiment: Improvement in liver fibrosis in Stelic C57BL/6 mouse model of streptozotocin-induced NASH assessed as decrease in liver triglyceride content at 25 mg/kg/day, po administered in high-fat diet for 21 days; format: functional, organism-based; method in brief: as §2
[14] = tested on: Mus musculus; experiment: Improvement in liver fibrosis in Stelic C57BL/6 mouse model of streptozotocin-induced NASH assessed as effect on liver Timp1 mRNA expression at 25 mg/kg/day, po administered in high-fat diet for 21 days; format: functional, organism-based
[15] = tested on: Mus musculus; experiment: Improvement in liver fibrosis in Stelic C57BL/6 mouse model of streptozotocin-induced NASH assessed as improvement in inflammation score at 25 mg/kg/day, po administered in high-fat diet for 21 days; format: functional, organism-based; method in brief: as §2
[16] = Drug level in C57BL/6J mouse liver at 50 mg/kg, po measured after 1 hr by LC-MS analysis; format: ADME, organism-based; conditions: read-out: Drug uptake; method in brief: as §1
[17] = tested on: Mus musculus; experiment: Improvement in liver fibrosis in Stelic C57BL/6 mouse model of streptozotocin-induced NASH assessed as effect on liver Gfap mRNA expression at 25 mg/kg/day, po administered in high-fat diet for 21 days; format: functional, organism-based
[18] = tested on: Mus musculus; experiment: Improvement in liver fibrosis in Stelic C57BL/6 mouse model of streptozotocin-induced NASH assessed as effect on liver Gfap mRNA expression at 25 mg/kg/day, po for 21 days
[19] = tested on: Mus musculus; experiment: Improvement in liver fibrosis in Stelic C57BL/6 mouse model of streptozotocin-induced NASH assessed as improvement in pathologist derived steatosis score at 25 mg/kg/day, po administered in high-fat diet for 21 days; format: functional, organism-based; method in brief: as §2
[20] = tested on: Mus musculus; experiment: Effect on ballooning in Stelic C57BL/6 mouse model of streptozotocin-induced NASH at 25 mg/kg/day, po administered in high-fat diet for 21 days; format: ADME, organism-based; conditions: in vivo, 504 h; method in brief: as §2
[21] = tested on: Mus musculus; experiment: Improvement in liver fibrosis in Stelic C57BL/6 mouse model of streptozotocin-induced NASH assessed as liver fibrosis score at 25 mg/kg/day, po administered in high-fat diet for 21 days by Picrosirius ed staining based assay (reference value: 0.91 +/- 0.25); format: functional; method in brief: as §2
[22] = tested on: Mus musculus; experiment: Improvement in liver fibrosis in Stelic C57BL/6 mouse model of streptozotocin-induced NASH assessed as effect on serum ALT level at 25 mg/kg/day, po administered in high-fat diet for 21 days; format: functional, organism-based; method in brief: as §2
[23] = tested on: Mus musculus; experiment: Improvement in liver fibrosis in Stelic C57BL/6 mouse model of streptozotocin-induced NASH assessed as effect on liver Cd146 mRNA expression at 25 mg/kg/day, po for 21 days
[24] = Drug level in C57BL/6J mouse brain at 50 mg/kg, po measured after 1 hr by LC-MS analysis; format: ADME, organism-based; conditions: read-out: Drug uptake; method in brief: as §1
[25] = tested on: Mus musculus; experiment: Improvement in liver fibrosis in Stelic C57BL/6 mouse model of streptozotocin-induced NASH assessed as effect on plasma AST level at 25 mg/kg/day, po administered in high-fat diet for 21 days; format: functional, organism-based; method in brief: as §2
[26] = tested on: Mus musculus; experiment: Improvement in liver fibrosis in Stelic C57BL/6 mouse model of streptozotocin-induced NASH assessed as increase in plasma cholesterol at 25 mg/kg/day, po administered in high-fat diet for 21 days; format: functional, organism-based; method in brief: as §2
[27] = tested on: Mus musculus; experiment: Improvement in liver fibrosis in Stelic C57BL/6 mouse model of streptozotocin-induced NASH assessed as NAS score at 25 mg/kg/day, po administered in high-fat diet for 21 days (reference value: 4.6 +/- 0.7); format: functional; method in brief: as §2
[28] = tested on: Mus musculus; experiment: Induction of energetic stress in Stelic C57BL/6 mouse model of streptozotocin-induced NASH assessed as effect on AMPK activity at 25 mg/kg/day, po administered in high-fat diet for 21 days by Western blot analysis; format: organism-based; conditions: in vivo, 504 h
[29] = tested on: Mus musculus; experiment: Improvement in liver fibrosis in Stelic C57BL/6 mouse model of streptozotocin-induced NASH assessed as effect on liver alphaSMA mRNA expression at 25 mg/kg/day, po administered in high-fat diet for 21 days; format: functional, organism-based
[30] = tested on: Mus musculus; experiment: Improvement in liver fibrosis in Stelic C57BL/6 mouse model of streptozotocin-induced NASH assessed as effect on liver Tgfb1 mRNA expression at 25 mg/kg/day, po administered in high-fat diet for 21 days; format: functional, organism-based
[31] = tested on: Mus musculus; experiment: Effect on core body temperature in C57BL/6J mouse at 25 to 100 mg/kg, po measured 1 to 24 hrs post dose by rectal probe thermometer based assay; format: ADME, organism-based; conditions: in vivo
Method in brief: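 Male C57BL/6 mice, 11 weeks old, given single oral gavage doses of 25, 50 or 100 mg/kg, or vehicle (90% methylcellulose/2% Tween80/8% DMSO). Core temperature was read by rectal probe thermometer at 1, 2, 4 and 24 h after dosing. n=5–6 per group.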

[32] = tested on: L6; experiment: Induction of mitochondrial uncoupling in rat L6 cells assessed as oxygen consumption rate up to 50 uM measured over 90 mins by oxygen consumption rate by seahorse assay relative to <= 50 uM BAM15; conditions: Mitochondria
Method in brief: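 L6 rat myoblasts were seeded at 3.5 × 10⁴ cells/well and left to adhere overnight. Medium was switched to unbuffered DMEM with pyruvate and glutamine, pH 7.4, and cells were equilibrated 1 h at 37°C without CO₂. One concentration per well, 2 wells per condition, OCR followed over 90 min. The first three post-injection readings were averaged to build the dose curve. AUC above baseline was expressed relative to BAM15 run on each plate; EC50 came from a Hill fit with the bottom fixed at 100% baseline.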

EC50 [2]: 190 nM | concentration at 1 h [3]: 2850 nM | concentration at 1 h [4]: 260 nM | concentration at 1 h [7]: 4830 nM | concentration at 1 h [9]: 2090 nM | concentration at 1 h [16]: 13400 nM | concentration at 1 h [24]: 850 nM
SMILES: Fc1cccc(Nc2nc3nonc3nc2Nc2ccccc2F)c1
Activity [1]: inactive | Activity [5]: inactive | Activity [6]: inactive | Activity [8]: Non-Toxic | Activity [10]: Non-Toxic | Activity [11]: Non-Toxic | Activity [12]: inactive | Activity [13]: Active | Activity [14]: inactive | Activity [15]: Active | Activity [17]: inactive | Activity [18]: inactive | Activity [19]: inactive | Activity [20]: Non-Toxic | Activity [21]: 0.49 | Activity [22]: Active | Activity [23]: inactive | Activity [25]: inactive | Activity [26]: inactive | Activity [27]: 3.9 | Activity [28]: Non-Toxic | Activity [29]: inactive | Activity [30]: inactive | Activity [31]: Non-Toxic

EC50 [2]: > 20000 nM | Activity [32]: 59%
SMILES: Cc1ccc(Nc2nc3nonc3nc2Nc2ccc(C)cc2)cc1

EC50 [2]: > 100000 nM | Activity [32]: 14%
SMILES: COc1ccc(Nc2nc3nonc3nc2Nc2ccc(OC)cc2)cc1

EC50 [2]: 2200 nM | Activity [32]: 28%
SMILES: CCOc1cccc(Nc2nc3nonc3nc2Nc2ccccc2F)c1
